Values without a mark were called inactive. Records with an inconclusive call do not appear. Active and inactive are the calls of the source.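 Rule for the calls, unless noted: active = inhibition over a set limit, the all-compound mean plus 3 SD, in both replicate runs; inconclusive = over that limit in just one replicate run; inactive = at or under that limit in both runs.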

Experiment [1] can be described thus: S. cerevisiae growth inhibition in permissive medium (OD615), pilot counter-assay for S. cerevisiae lifespan shortening project, permissive growth control (AID 705;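 active = growth inhibition above 25% in both replicates, a cutoff set 3 SD above the mean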). The settings on record: OD615, 24 h, at 10 µM, active compounds read high. In short, it runs like this:
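System: S. cerevisiae with engineered DeaD lifespan system / Measured by: absorbance (optical density) at 615 nm / Read-out: reduction in yeast growth (OD615) / Times: 4 h cell pre-growth, 24 h exposure at 30 °C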

Experiment [2] can be described thus: S. cerevisiae growth inhibition in restrictive medium, OD615, pilot screen, restrictive growth control, yeast lifespan reduction project (AID 706;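 active = growth inhibition above a set limit, 3 SD over mean compound inhibition, in both replicates, cut at about 43% in these data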;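 note: modified DeaD lifespan yeast strain shifted to restrictive glucose medium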). To be noted: OD615, 48 h, at 10 µM, active compounds read high. In short, it runs like this:
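System: Engineered S. cerevisiae DeaD strain | Buffer or medium: Glucose-based CSMM-D restrictive medium | Schedule: 4 h pre-incubation, 48 h exposure at 30 °C | Technique: Optical density at 615 nm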

Experiment [3] is described as follows: doxorubicin toxicity protection in MRP-1 cells – H69AR cells, CellTiter-Glo, duplicate, MRP-1 activator project, pilot screen (AID 807;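 active = viability increase at or above a cutoff of the median across tested compounds plus 3 SD, cut at about 8.5% in these data, passing the limit was not always enough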;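 note: compound pretreatment 18-22 h then 72 h combined with doxorubicin; 0% = doxorubicin alone and 100% = vehicle without doxorubicin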). To be noted: H69AR viability with doxorubicin, CellTiter-Glo luminescence; at 10 µM; active compounds read high. Background: Cellular ATP, detected with luciferase, serves as a proxy for viable cell number.
The nature of experiment [4]: viability of HCT116 without oncogenic beta-catenin – human colon tumor cells, pilot screen (AID 823;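 active = cell viability at or below a set limit in both duplicate runs, the limit being the all-compound median minus 4 SD, cut at about 23% in these data, passing the limit was not always enough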;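 note: 0% = wells killed by 20 µM Hyamine and 100% = untreated DMSO cell wells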). To be noted: HCT116 beta-catenin knockout viability, CellTiter-Glo, 60 h; at 10 µM; active compounds read low.
The nature of experiment [5]: viability of PTEN-null HCT116 cells – cell-based, HCT116 clonal line, CellTiter-Glo, pilot screen (AID 824;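 active = viability at or below 27.92% in each of two runs, the all-compound median minus 4 SD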;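 note: 0% = 20 µM Hyamine control and 100% = vehicle cell control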). The settings on record: HCT116 PTEN-deleted viability, 60 h, at 10 µM, active compounds read low.
Experiment [6] in a line: RAM pathway blockade in budding yeast – dse1pr::URA3 reporter, 5-FOA selection, pilot screen (AID 869).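 Note: 0% = DMSO wells with no growth and 100% = 10 µM 1-NA-PP1 with full growth; RAM network block rescues cells from 5-FOA so hits raise OD615 growth.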 To be noted: S. cerevisiae dse1pr::URA3 5-FOA growth, OD615, 2 d; at 10 µM; active compounds read high; strain carries analog-sensitive mutant Cbk1 kinase.
Experiment [7] can be described thus: RAM signaling pathway blockade in yeast – S. cerevisiae, Pdr1DBD-CYC8 efflux-inhibited sensitized strain, primary screen (AID 1298;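 active = RAM network inhibition above 8.4% in each of two replicates, 3 SD over the compound average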;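 note: 0% = DMSO untreated cells without growth and 100% = 10 µM 1-NA-PP1 full growth; higher means more yeast growth rescued from 5-FOA killing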). The settings on record: S. cerevisiae cbk1-as DSE1-URA3 strain, 5-FOA growth OD615, 2 d; at 50 µM; active compounds read high.

In the case of `COc1cc2[nH]c(=O)n(CCCC(=O)NCCc3ccccc3)c(=O)c2cc1OC`, the growth inhibition in experiment [1] was -4.08%; in experiment [2], -7.02%. For the same molecule, the viability increase in experiment [3] is -3.37%. Also, the viability in experiment [4] was 99%; in experiment [5] it was 94.5%. For the same molecule, the inhibition in experiment [6] is 3.42%. Besides, the RAM network inhibition in experiment [7] was 2.87%.

Regarding `COc1cc(C2NC(=O)NC(C)=C2C(=O)OC2CCCCC2)cc(Br)c1O` (stereo unspecified), the growth inhibition was -9.15% in experiment [1] and -9.77% in experiment [2]. Moreover, in experiment [3], the viability increase was 0.18%. Moreover, the viability in experiment [4] is 82.1%; in experiment [5], 77.3%. The inhibition in experiment [6] is 0.33%. The RAM network inhibition in experiment [7] is 8.82%.

For the molecule `CCN(CCNC(=O)CCCn1nc(C)n2c(cc3sccc32)c1=O)c1ccccc1`, the growth inhibition in experiment [1] was -7.8%; in experiment [2], -4.82%. In addition, the viability increase in experiment [3] is 1.17%. Also, the results for the viability in experiment [4] and in experiment [5] were 97.2% and 93%, respectively. Besides, in experiment [6], the inhibition was -0.2%. In addition, in experiment [7], the RAM network inhibition is 6.63%.

For `O=c1c2c3c(sc2nc2n1CCCCC2)CCCC3`, the growth inhibition in experiment [1] was -12.6%; in experiment [2], -15.5%. Also, the viability increase in experiment [3] is -1.02%. The viability in experiment [4] was 90.4%; in experiment [5], 85.6%. Besides, the inhibition in experiment [6] was 0.635%. In addition, the RAM network inhibition in experiment [7] was 0.62%.

Regarding `CCCC(=O)NCCCc1nc2ccccc2n1CCC`, the growth inhibition in experiment [1] was -2.54%; in experiment [2], -20.1%. The viability increase in experiment [3] was -1.65%. In addition, the viability in experiment [4] was 102%; in experiment [5] it was 95.1%. In experiment [6], the inhibition is 1.56%. Besides, the RAM network inhibition in experiment [7] was 3.21%.

With `COc1ccc(OC)c(NC(=O)Nc2nnc(N3CCC(C)CC3)s2)c1`, the growth inhibition is -10.7% in experiment [1] and -9.16% in experiment [2]. Further, the viability increase in experiment [3] is 0.87%. Further, the viability in experiment [4] is 93.1%; in experiment [5], 92.7%. Further, in experiment [6], the inhibition was 1.01%. Besides, the RAM network inhibition in experiment [7] is 2.27%.

Take `COc1ccc(S(=O)(=O)Cc2ccc(C(=O)N3CCCC3)o2)cc1`: the growth inhibition in experiment [1] is 5.75%; in experiment [2] it was -2.15%. In experiment [3], the viability increase is -1.61%. The viability in experiment [4] is 96.7%; in experiment [5], 91%. Also, the inhibition in experiment [6] is 1.11%. Besides, in experiment [7], the RAM network inhibition is 4.21%.

As to `Cc1ccn2c(-c3csc(NCc4ccco4)n3)c(C)nc2c1`, the values for the growth inhibition in experiment [1] and in experiment [2] were -1.21% and 2.84%, respectively. For the same molecule, in experiment [3], the viability increase is -4.37%. In addition, the viability in experiment [4] was 66.6%; in experiment [5], 71.8%. Moreover, in experiment [6], the inhibition was 3.51%. Besides, in experiment [7], the RAM network inhibition is 3.65%.

Regarding `CCOC(=O)c1cn[nH]c1N`, the growth inhibition was -3.76% in experiment [1] and 10.1% in experiment [2]. The viability increase in experiment [3] was 0%. Further, the viability in experiment [4] is 101%; in experiment [5], 102%. Further, the inhibition in experiment [6] is -0.235%. Besides, the RAM network inhibition in experiment [7] is 0.61%.

Consider `CNc1nc(-c2ccc(Cl)cc2)cs1`, for which the growth inhibition in experiment [1] was -5.83%; in experiment [2], -22.5%. The viability increase in experiment [3] was 0.42%. For the same molecule, the viability was 92.1% in experiment [4] and 87.8% in experiment [5]. Also, the inhibition in experiment [6] is 0.94%. The RAM network inhibition in experiment [7] is 0.43%.

On to `COc1ccc(S(=O)(=O)Nc2cc(Cl)ccc2OC)cc1`, for which the values for the growth inhibition in experiment [1] and in experiment [2] were -12.3% and -21.9%, respectively. Also, the viability increase in experiment [3] is -6.67%. Moreover, the viability in experiment [4] is 16.5% (active); in experiment [5], 17.1% (active). The inhibition in experiment [6] is 0.78%. Besides, the RAM network inhibition in experiment [7] is 6.09%.

Take `CC1CCN(c2nnc(N3CCC(C)CC3)c3ccccc23)CC1`: the growth inhibition in experiment [1] was -19.1%; in experiment [2], -14.8%. The viability increase in experiment [3] was -3.17%. The viability in experiment [4] was 84%; in experiment [5], 81.8%. The inhibition in experiment [6] is 1.98%. Further, the RAM network inhibition in experiment [7] was 4.58%.

Consider `Cc1cccn2cc(CCNC(=O)c3ccc(Br)o3)nc12`, for which the growth inhibition is -8.18% in experiment [1] and -5.67% in experiment [2]. Moreover, the viability increase in experiment [3] was -1.61%. Moreover, the viability in experiment [4] was 99%; in experiment [5], 94.3%. In addition, the inhibition in experiment [6] is 1.12%. Further, the RAM network inhibition in experiment [7] was 1.91%.

In the case of `c1ccc(Nc2nc(N3CCOCC3)nc(N3CCOCC3)n2)cc1`, the growth inhibition in experiment [1] was 5.75%; in experiment [2] it was 6.58%. The viability increase in experiment [3] was -6.19%. The viability in experiment [4] was 67.9%; in experiment [5], 67.2%. Moreover, the inhibition in experiment [6] was 0.65%. For the same molecule, the RAM network inhibition in experiment [7] is 1.44%.

For `Cc1csc(NC(=O)CNS(=O)(=O)c2cccs2)n1`, the growth inhibition is -4.12% in experiment [1] and -18.9% in experiment [2]. The viability increase in experiment [3] is -2.55%. The viability in experiment [4] was 93.4%; in experiment [5], 86.8%. For the same molecule, in experiment [6], the inhibition is 0.795%. Besides, the RAM network inhibition in experiment [7] was 2.18%.

On to `Cc1cccc(N=C2NC(=O)/C(=C3/C(=O)N(C)c4ccccc43)S2)c1C`, for which the growth inhibition in experiment [1] is -18.4%; in experiment [2], -15.6%. The viability increase in experiment [3] was -7.01%. Further, the viability was 95.5% in experiment [4] and 91.1% in experiment [5]. Further, the inhibition in experiment [6] was 2.91%. For the same molecule, the RAM network inhibition in experiment [7] was 1.77%.

Take `CCOC(=O)c1cn(-c2ccccc2)nc1-c1cccnc1`: the values for the growth inhibition in experiment [1] and in experiment [2] were -13.6% and -8.75%, respectively. In addition, the viability increase in experiment [3] is -3.34%. Also, the viability was 106% in experiment [4] and 93.5% in experiment [5]. The inhibition in experiment [6] was 1.63%. Besides, in experiment [7], the RAM network inhibition is 7.28%.

Take `CCn1c2ccccc2c2nnc(SCc3cc(=O)n4ccsc4n3)nc21`: the growth inhibition was -8.94% in experiment [1] and 8.05% in experiment [2]. Further, the viability increase in experiment [3] was -2.35%. Besides, the viability in experiment [4] was 93.5%; in experiment [5], 86.3%. Besides, the inhibition in experiment [6] was 1.52%. In experiment [7], the RAM network inhibition was 8.94%.

The term viability denotes a read-out of living cells in per cent, often relative to untreated cells. What is called inhibition is the drop in the measured response relative to a control, in per cent.

For the origin of these results see PubChem BioAssay.
